Laboratory results published in ChEMBL document CHEMBL5036309, “Orally Active Peptide Vector Allows Using Cannabis to Fight Pain While Avoiding Side Effects” (J Med Chem, 2021).
Calls of active or inactive are those of the source. Square brackets hold non-standard residues; d marks the D form. Peptide text beside a SMILES is read from it.

Columns and labels:
HEK293T = test: Inhibition of human c-YFP fused CB1R/n-YFP fused 5HT2A receptor heterodimer formation transfected in human HEK293T cells at 4 uM incubated for 4 hrs by BIFC assay; assay type: cell-based
Summary of the method: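 HEK-293T cells were cotransfected 48 h with 5HT2AR-cYFP and CB1R-nYFP (4 μg cDNA each, polyethylenimine), then treated with 4 μM peptide or vehicle for 4 h at 37 °C. Reconstituted YFP Venus was read on 20 μg protein at 530 nm emission with 400 nm excitation, minus the fluorescence of non-expressing cells. Mean ± SEM, n = 10–30.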

[1] = Drug internalization in mouse BEND3 cells by confocal microscopic analysis; assay type: ADME, cell-based
Summary of the method: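 bEnd.3 mouse brain endothelial cells were exposed to 5(6)-carboxyfluorescein-labeled peptides and counterstained with Hoechst 33342 and CellMask Deep Red membrane stain. Imaging used point-scanning confocal microscopy with a 63× oil objective, 405 nm excitation for the stains and 488 nm for the peptide.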

Mus musculus [2] = test: Analgesic activity in mouse assessed as pain response at 5 to 20 mg/kg, po pretreated with compound for 30 mins followed by THP addition and measured after 60 mins by hot plate test; assay type: functional, organism-based; details: dose 5-20 mg/kg, time 90.0 min
Summary of the method: (§1)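 Mice got peptide or vehicle IV (20 mg/kg) or orally by gavage (5, 10, 20 mg/kg) 30 min before IP THC 10 mg/kg (vehicle 5% ethanol, 5% Cremophor-EL, 90% saline). Latency to jump on a 52 ± 0.5 °C hot plate was read 60 min after THC, with a 240 s cutoff. Mean ± SEM, n = 10–12 (IV) or 5–8 (oral); Fisher LSD.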

Mus musculus [3] = test: Protection against THP-induced amnesic effect in mouse assessed as reduction in memory impairment at 5 to 20 mg/kg, po pretreated for 30 mins followed by THP addition; assay type: functional, organism-based; details: dose 5-20 mg/kg
Summary of the method: (§2)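 V-maze novel object recognition. Day 1 was 9 min habituation. Day 2 was 9 min training with two identical objects. Peptide was given IV (20 mg/kg) or orally (5, 10, 20 mg/kg) right after training, then IP THC 3 mg/kg or vehicle 30 min later. The 9 min test came 24 h later with one object replaced. Discrimination index = (novel − familiar)/total exploration time; exploration meant the nose oriented within 2 cm of the object. Fisher LSD.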

Mus musculus [4] = test: Protection against THP-induced amnesic effect in mouse assessed as reduction in memory impairment at 20 mg/kg, iv pretreated for 30 mins followed by THP addition; assay type: functional, organism-based; summary of the method: as §2
BEND3 = test: Induction of BBB translocation in mouse BEND3 cells measured after 24 hrs by fluorescence analysis; assay type: functional, cell-based
Summary of the method: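 5(6)-Carboxyfluorescein-labeled peptides were applied to a transwell BBB model of bEnd.3 cells. Translocation (%) was measured as fluorescence in the basolateral chamber after 24 h, with a trans-BBB peptide as positive control. Barrier integrity was checked afterward by FD4 dextran permeability. Mean ± SEM, n = 3–6, independent cultures on different days.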

Mus musculus [5] = test: Immunogenicity in CD1 mouse at 100 ug administered for 5 consecutive days and booster dose on day 15 measured upto 19 days by ELISA; assay type: ADME, organism-based; details: in vivo, 456 h, time <=19 day, dose 100 µg
Summary of the method: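 Female outbred Hsd:ICR (CD-1) mice (n = 10) got IV peptide 100 μg/dose in PBS + 2% DMSO on 5 consecutive days with a boost on day 15. Controls were KLH conjugate 30 μg (n = 5) and PBS (n = 5). Sera from days 0, 9 and 19 were tested by indirect ELISA on plates coated with peptide-BSA 1 μg/mL, using anti-IgG-HRP, TMB and A450. Titer (log10) = reciprocal of the last dilution above the day-0 serum signal + 2 SD.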

Mus musculus [6] = test: Analgesic activity in mouse assessed as pain response at 20 mg/kg, iv pretreated with compound for 30 mins followed by THP addition and measured after 60 mins by hot plate test; assay type: functional, organism-based; details: time 90.0 min; summary of the method: as §1

CC[C@@H](C)[C@@H](NC(=O)CNC(=O)[C@@H](C)NC(=O)[C@H](NC(=O)[C@@H](Cc1ccc(O)cc1)NC(=O)[C@@H](C)NC(=O)[C@@H](Cc1ccc(O)cc1)NC(=O)[C@@H](CCSC)NC(=O)[C@@H](Cc1ccc(O)cc1)NC(=O)[C@H](NC(=O)[C@@H](CC(C)C)NC(=O)[C@H](N)Cc1c[nH]c2ccccc12)[C@H](C)CC)C(C)C)C(=O)N[C@H](CC(C)C)C(=O)N[C@H](CCCCN)C(=O)N[C@H](CCCNC(=N)N)C(=O)N[C@H](Cc1c[nH]c2ccccc12)C(N)=O (H-[dW][dL][dI][dY][dM][dY][dA][dY][dV][dA]G[dI][dL][dK][dR][dW]-NH2)
inhibition (HEK293T): Active | Drug uptake [1]: Active | Activity (Mus musculus [2]): Active | Activity (Mus musculus [3]): Active | Activity (Mus musculus [4]): Active | Activity (BEND3): Active | Activity (Mus musculus [5]): Non-Toxic | Activity (Mus musculus [6]): Active
